The results in this text go back to ChEMBL document CHEMBL1138494, “Human glucagon receptor antagonists with thiazole cores. A novel series with superior pharmacokinetic properties” (J Med Chem, 2009).

The nature of series [1]: Half life in fasted Sprague-Dawley rat plasma at 1.66 mg/kg, iv by HTLC-MS/MS analysis. In kind it is ADME, organism-based. Set-up: dose 1.66 mg/kg, route intravenous. A digest of the protocol: (§1)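 Rats were dosed intravenously and perorally in separate arms, and plasma concentration-time profiles were obtained. Half-life was taken from the iv arm. Clearance, oral bioavailability, Cmax and Tmax were derived from the profiles.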

Series [2] deals with T1, Gastric inhibitory polypeptide receptor (Homo sapiens, UniProt P48546).
T1 sequence (P48546 whole entry): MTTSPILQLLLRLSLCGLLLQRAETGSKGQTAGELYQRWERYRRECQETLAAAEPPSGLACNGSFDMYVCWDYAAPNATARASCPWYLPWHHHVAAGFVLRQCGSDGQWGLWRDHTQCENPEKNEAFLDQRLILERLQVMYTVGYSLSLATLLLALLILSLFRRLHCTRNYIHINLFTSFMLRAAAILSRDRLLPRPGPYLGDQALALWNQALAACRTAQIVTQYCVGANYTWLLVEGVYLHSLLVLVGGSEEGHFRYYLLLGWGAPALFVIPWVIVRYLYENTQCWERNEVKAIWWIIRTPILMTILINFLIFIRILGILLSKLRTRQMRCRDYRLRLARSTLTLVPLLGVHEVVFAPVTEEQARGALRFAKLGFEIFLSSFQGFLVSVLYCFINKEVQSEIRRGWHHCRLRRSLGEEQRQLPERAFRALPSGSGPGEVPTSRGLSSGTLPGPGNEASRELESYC
Kind of series: Displacement of [125I]porcine GIP from human recombinant GIPR receptor expressed in BHK cells by scintillation proximity assay. It is filed as cell-based.

The nature of series [3]: Tmax in fasted Sprague-Dawley rat at 1.6mg/kg, iv and 3 mg/kg, po. In kind it is ADME, organism-based. On the set-up: dose 3 mg/kg, route oral. To be noted: in vivo. A digest of the protocol:
(§2)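 Plasma concentration–time profiles were recorded after separate intravenous and peroral dosing at the per-compound doses listed. T_max is reported in min alongside C_max (ng/mL), intravenous half-life and clearance ((mL/min)/kg).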

For series [4], the species on record is Homo sapiens. Kind of series: Selectivity for human recombinant glucagon receptor over human GLP1R.
For series [5], the species on record is Homo sapiens. In words: Selectivity ratio of IC50 for human recombinant glucagon receptor to IC50 for human recombinant GIPR. A digest of the protocol: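 Competition binding of compounds to recombinant human glucagon and GIP receptors on BHK cell membranes, run in parallel as a scintillation proximity assay and, for selected compounds, as a membrane filtration assay.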

The nature of series [6]: Oral bioavailability in fasted Sprague-Dawley rat at 3 mg/kg by HTLC-MS/MS analysis. It is filed as ADME, organism-based. To be noted: in vivo. The method, boiled down:
(§3)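 Separate intravenous and peroral dosing arms per compound, with plasma concentration followed against time. Oral bioavailability (F_po) is reported per compound together with the intravenous half-life and clearance. The dose used for each arm is listed per compound.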

The nature of series [7]: Clearance in fasted Sprague-Dawley rat at 1.66 mg/kg, iv and 3 mg/kg, po. In kind it is ADME, organism-based. To be noted: in vivo. The method, boiled down:
as §1

Series [8] addresses T2, Glucagon receptor (Homo sapiens, UniProt P47871). In words: Displacement of [125I]porcine glucagon from human recombinant glucagon receptor expressed in BHK cells by scintillation proximity assay. It is filed as cell-based. For orientation: In a radioligand displacement assay an active substance lowers the binding of a labelled ligand.
A short description of series [9]: Cmax in fasted Sprague-Dawley rat at 1.66mg/kg, iv and 3 mg/kg, po. To be noted: in vivo. It is filed as ADME, organism-based. Set-up: dose 3 mg/kg, route oral. The method, boiled down:
as §1

For series [10], the system named is Hepatocyte. In words: Inhibition of glucagon-stimulated glucose production in rat primary hepatocytes. It is filed as functional, cell-based.
Series [11] is described as follows: Binding affinity to glucagon receptor in monkey liver membrane by membrane filter assay. It is filed as cell membranes, Macaca mulatta.
A short description of series [12]: Cmax in fasted Beagle dog at 0.25 mg/kg, iv and 0.5 mg/kg, po. It is filed as ADME, organism-based, Canis lupus familiaris. To be noted: in vivo. The method, boiled down:
(§4)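 Dogs were dosed at 0.25 mg/kg iv and 0.5 mg/kg po, and plasma concentration was followed over time. Half-life came from the iv arm; clearance, Cmax and Tmax were also derived.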

The subject of series [13] is Hepatocyte. Kind of series: Inhibition of glucagon-stimulated glucose production in human primary hepatocytes preincubated for 10 mins before glucagon addition by NADH-linked hexokinase assay. In kind it is functional, cell-based. A digest of the protocol: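 Cultured primary human hepatocytes were preincubated with compound for 10 min, then glycogenolysis was induced with 5 nM glucagon for 60 min. Glucose in the medium was measured against basal glycogenolysis. Albumin was present in the assay medium. IC50 was calculated from four experiments, mean ± SEM.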

Series [14] deals with T1, Gastric inhibitory polypeptide receptor. Kind of series: Binding affinity to human recombinant GIPR expressed in BHK cells by membrane filter assay. In kind it is cell-based.
A short description of series [15]: Clearance in fasted Beagle dog at 0.25 mg/kg, iv and 0.5 mg/kg, po. As to conditions: in vivo. It is filed as ADME, organism-based, Canis lupus familiaris. A digest of the protocol:
as §4

Series [16] addresses T2, Glucagon receptor. In words: Binding affinity to human recombinant glucagon receptor expressed in BHK cells by membrane filter assay. In kind it is cell-based.
Series [17] can be described thus: Oral bioavailability in fasted Sprague-Dawley rat at 3.25 mg/kg by HTLC-MS/MS analysis. It is filed as ADME, organism-based. To be noted: in vivo. A digest of the protocol: as §3
The target of series [18] is Glucagon receptor (Mus musculus, UniProt Q61606). Kind of series: Binding affinity to glucagon receptor in mouse liver membrane by membrane filter assay. It is filed as cell membranes.
Glucagon receptor (Mus musculus, UniProt Q61606), sequence (Q61606 whole entry): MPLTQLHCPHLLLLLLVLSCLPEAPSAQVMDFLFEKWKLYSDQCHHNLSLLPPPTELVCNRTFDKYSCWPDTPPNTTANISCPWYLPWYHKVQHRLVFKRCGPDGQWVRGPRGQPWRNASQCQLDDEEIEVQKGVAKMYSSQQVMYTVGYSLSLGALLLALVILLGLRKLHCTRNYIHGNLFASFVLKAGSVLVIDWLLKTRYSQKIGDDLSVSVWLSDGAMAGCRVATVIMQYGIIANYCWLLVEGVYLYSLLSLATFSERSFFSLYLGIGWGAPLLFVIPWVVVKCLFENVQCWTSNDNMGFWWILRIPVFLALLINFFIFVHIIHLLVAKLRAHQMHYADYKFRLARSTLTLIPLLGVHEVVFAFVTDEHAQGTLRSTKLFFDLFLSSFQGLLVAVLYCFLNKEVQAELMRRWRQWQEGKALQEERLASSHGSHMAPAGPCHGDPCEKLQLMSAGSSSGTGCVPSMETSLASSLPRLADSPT
Series [19] is described as follows: Oral bioavailability in fasted Beagle dog at 0.5 mg/kg. As to conditions: in vivo. In kind it is ADME, organism-based, Canis lupus familiaris. A digest of the protocol: as §3
The nature of series [20]: Tmax in fasted Sprague-Dawley rat at 1.60 mg/kg, iv and 3.25 mg/kg, po by HTLC-MS/MS analysis. As to conditions: in vivo. It is filed as ADME, organism-based. The method, boiled down:
as §2

Series [21] in a line: Binding affinity to glucagon receptor in pig liver membrane by membrane filter assay. It is filed as cell membranes, Sus scrofa.
The target in series [22] is Glucagon receptor (Rattus norvegicus, UniProt P30082). In words: Binding affinity to glucagon receptor in rat liver membrane by membrane filter assay. In kind it is cell membranes.
Glucagon receptor (Rattus norvegicus, UniProt P30082), sequence (P30082 whole entry): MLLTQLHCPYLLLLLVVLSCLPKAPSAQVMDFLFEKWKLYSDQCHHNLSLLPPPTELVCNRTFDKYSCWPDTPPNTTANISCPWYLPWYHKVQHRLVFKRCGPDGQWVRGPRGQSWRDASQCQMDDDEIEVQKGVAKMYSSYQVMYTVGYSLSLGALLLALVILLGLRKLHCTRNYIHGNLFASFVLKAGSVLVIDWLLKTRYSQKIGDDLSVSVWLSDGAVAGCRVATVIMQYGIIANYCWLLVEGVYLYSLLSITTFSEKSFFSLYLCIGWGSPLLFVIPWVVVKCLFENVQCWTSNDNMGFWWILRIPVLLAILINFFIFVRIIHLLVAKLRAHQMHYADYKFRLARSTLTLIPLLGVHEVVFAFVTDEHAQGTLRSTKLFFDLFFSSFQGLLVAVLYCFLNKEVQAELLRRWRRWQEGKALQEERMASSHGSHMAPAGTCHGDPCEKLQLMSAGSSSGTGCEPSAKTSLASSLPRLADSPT
A short description of series [23]: Binding affinity to glucagon receptor in dog liver membrane by membrane filter assay. It is filed as cell membranes, Canis lupus familiaris.
Series [24] is described as follows: Binding affinity to glucagon receptor in rabbit liver membrane by membrane filter assay. In kind it is cell membranes, Oryctolagus cuniculus.
Series [25] in a line: Cmax in fasted Sprague-Dawley rat at 1.60 mg/kg, iv and 3.25 mg/kg, po by HTLC-MS/MS analysis. In kind it is ADME, organism-based. To be noted: in vivo. The method, boiled down:
as §1

A short description of series [26]: Half life in fasted Beagle dog at 0.25 mg/kg, iv. It is filed as ADME, organism-based, Canis lupus familiaris. Set-up: dose 0.25 mg/kg, route intravenous. To be noted: in vivo. The method, boiled down: as §4
A short description of series [27]: Tmax in fasted Beagle dog at 0.25 mg/kg, iv and 0.5 mg/kg, po. In kind it is ADME, organism-based, Canis lupus familiaris. As to conditions: in vivo. The method, boiled down: as §2
The nature of series [28]: Clearance in fasted Sprague-Dawley rat at 1.60 mg/kg, iv and 3.25 mg/kg, po by HTLC-MS/MS analysis. In kind it is ADME, organism-based. As to conditions: in vivo, 1.6 mg/kg. The method, boiled down: as §1
Series [29] can be described thus: Half life in fasted Sprague-Dawley rat plasma at 1.60 mg/kg, iv by HTLC-MS/MS analysis. It is filed as ADME, organism-based. On the set-up: dose 1.6 mg/kg, route intravenous. To be noted: 1.6 mg/kg. The method, boiled down:
as §1

Series [30] in a line: Tmax in fasted Sprague-Dawley rat at 1.62 mg/kg, iv and 3.25 mg/kg, po by HTLC-MS/MS analysis. To be noted: in vivo. It is filed as ADME, organism-based. A digest of the protocol:
as §2

Series [31] is described as follows: Clearance in fasted Sprague-Dawley rat at 1.62 mg/kg, iv and 3.25 mg/kg, po by HTLC-MS/MS analysis. As to conditions: in vivo. In kind it is ADME, organism-based. A digest of the protocol: as §1
A short description of series [32]: Half life in fasted Sprague-Dawley rat plasma at 1.62 mg/kg, iv by HTLC-MS/MS analysis. In kind it is ADME, organism-based. Set-up: dose 1.62 mg/kg, route intravenous. A digest of the protocol:
as §1

Series [33] in a line: Cmax in fasted Sprague-Dawley rat at 1.62 mg/kg, iv and 3.25 mg/kg, po by HTLC-MS/MS analysis. As to conditions: in vivo. It is filed as ADME, organism-based. The method, boiled down:
as §1

The source made the active and inactive calls. A value given as a limit tells only on which side of the number the result lay.

T2 sequence (P47871 whole entry): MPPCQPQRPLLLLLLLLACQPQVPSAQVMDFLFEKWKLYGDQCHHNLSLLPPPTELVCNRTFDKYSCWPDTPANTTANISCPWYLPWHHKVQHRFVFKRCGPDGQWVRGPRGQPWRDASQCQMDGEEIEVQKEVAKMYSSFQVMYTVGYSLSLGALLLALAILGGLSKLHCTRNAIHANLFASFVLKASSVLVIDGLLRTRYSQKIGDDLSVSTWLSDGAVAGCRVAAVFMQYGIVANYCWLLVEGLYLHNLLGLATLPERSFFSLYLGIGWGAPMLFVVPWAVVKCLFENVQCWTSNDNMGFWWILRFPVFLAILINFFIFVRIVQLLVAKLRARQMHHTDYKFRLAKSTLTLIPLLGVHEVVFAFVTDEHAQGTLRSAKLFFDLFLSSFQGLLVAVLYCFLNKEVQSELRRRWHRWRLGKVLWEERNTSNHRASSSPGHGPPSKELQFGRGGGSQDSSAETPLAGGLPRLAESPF

`O=C(O)CCNC(=O)c1ccc(N(Cc2ccc3c(c2)Cc2ccccc2-3)c2nc(-c3ccc(OC(F)(F)F)cc3)cs2)cc1`: the half-life in [1] came to 0.767 h. For the same compound, the IC50 in [2] stood at 732 nM; on Glucagon receptor [8], 81 nM. Also, the Tmax in series [3] is 1.5 h. The values for the fold change (FC) in the series listed under Homo sapiens [4] and in the series filed under Homo sapiens [5] were over 50 and 5, respectively. The bioavailability in series [6] stood at 13%. The clearance in [7] was determined as 31 mL/min/kg. In [9], the concentration peaked (Cmax) at 82 ng/mL.

Regarding `O=C(O)CCNC(=O)c1ccc(CN(c2ccc(Cl)cc2)c2nc(-c3ccc(C(F)(F)F)cc3)cs2)cc1`, in the series on Hepatocyte [10], the inhibition entry is “inactive”. Besides, the IC50 in series [11] was determined as 51 nM; in [2] it was 649 nM; in the series with Hepatocyte [13], 2700 nM; in [14], 410 nM; at Glucagon receptor [16], 53 nM; on Glucagon receptor [18] it was 372 nM. The IC50 is 4000 nM in series [21]; 1400 nM on Glucagon receptor [22]; 68 nM in [23]; 943 nM in series [24]; 76 nM on Glucagon receptor [8]. Further, the Cmax came to 120 ng/mL in [12] and 216 ng/mL in [25]. Besides, the figures for the clearance in [15] and in series [28] were 4.66 mL/min/kg and 5 mL/min/kg, respectively. Further, the fold change (FC) in the series filed under Homo sapiens [4] is over 50; in the series listed under Homo sapiens [5], 5. Besides, the bioavailability worked out at 13% in [17] and 16% in series [19]. The figures for the Tmax in series [20] and in series [27] were 1.5 h and 1.75 h, respectively. For the same compound, the half-life in [26] was determined as 1.33 h; in series [29], 2.25 h.

As for `O=C(O)CCNC(=O)c1ccc(CN(c2ccc3c(c2)CCCC3)c2nc(-c3ccc(C(F)(F)F)cc3)cs2)cc1`, the IC50 in series [11] stood at 3 nM; in [2] it was 564 nM; in series [14] it was 390 nM; at Glucagon receptor [16], 48 nM; at Glucagon receptor [8] it was 77 nM. For the same compound, the fold change (FC) in the series filed under Homo sapiens [4] is over 50; in the series listed under Homo sapiens [5], 5. In addition, the time to peak (Tmax) in series [30] was 1.5 h. The same compound returned a bioavailability in [17] of 27%. In series [31], the clearance is 7 mL/min/kg. The compound further registered a half-life in series [32] of 1.23 h. Moreover, in series [33], the concentration peaked (Cmax) at 615 ng/mL.

What is called half-life is the time needed for the level to fall by half in the phase considered. In general, IC50 refers to the point on the concentration scale where inhibition reaches its midpoint. The term Tmax denotes the time at which the peak concentration occurs. What is called bioavailability is the share of a dose that reaches the circulation, judged against a reference dose that is usually intravenous. The term Cmax denotes the highest concentration seen after dosing.
